According to ChEMBL document CHEMBL4371031, “In Vitro Antiviral Activity of New Oxazoline Derivatives as Potent Poliovirus Inhibitors” (J Med Chem, 2019):
Active and inactive are the calls of the source. The calls are words filed in the database; no cut-off is given here.

Legend:
Format in all cases: functional, organism-based
Poliovirus 2 [1] = test: Antiviral activity against Human poliovirus 2 10231 infected in human HeLa cells assessed as reduction in virus-induced cytopathic effect after 72 hrs by crystal violet staining-based assay; settings: Enterovirus C, 10231, HeLa
Method in brief: (§1)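 HeLa cells grown in MEM-10% FBS, seeded at 2x10^5 cells/mL in MEM-2% FBS and preincubated 24 h at 37°C, 5% CO2. Compound and virus were cross-titrated […] compound in 0.5 log10 steps (7-point curves), with duplicate wells and three replicate tests per virus. After 72 h at 37°C, cells were crystal violet stained and read at 590 nm. EC50 came from a four-parameter fit; if all virus dilutions gave >80% monolayer destruction, the value was […].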

Poliovirus 2 [2] = test: Antiviral activity against Human poliovirus 2 Lansing infected in human HeLa cells assessed as reduction in virus-induced cytopathic effect after 72 hrs by crystal violet staining-based assay; settings: Enterovirus C; method in brief: as §1
Poliovirus 1 [3] = test: Antiviral activity against Human poliovirus 1 10691 infected in human HeLa cells assessed as reduction in virus-induced cytopathic effect after 72 hrs by crystal violet staining-based assay; settings: Enterovirus C, 10691, HeLa; method in brief: as §1
Poliovirus 2 [4] = test: Antiviral activity against Human poliovirus 2 10227 infected in human HeLa cells assessed as reduction in virus-induced cytopathic effect after 72 hrs by crystal violet staining-based assay; settings: Enterovirus C, 10227, HeLa; method in brief: as §1
Poliovirus 1 [5] = test: Antiviral activity against Human poliovirus 1 10690 infected in human HeLa cells assessed as reduction in virus-induced cytopathic effect after 72 hrs by crystal violet staining-based assay; settings: Enterovirus C, 10690, HeLa; method in brief: as §1
Poliovirus 1 [6] = test: Antiviral activity against Human poliovirus 1 10236 infected in human HeLa cells assessed as reduction in virus-induced cytopathic effect after 72 hrs by crystal violet staining-based assay; settings: Enterovirus C, 10236, HeLa; method in brief: as §1
Poliovirus 1 [7] = test: Antiviral activity against Human poliovirus 1 10242 infected in human HeLa cells assessed as reduction in virus-induced cytopathic effect after 72 hrs by crystal violet staining-based assay; settings: Enterovirus C, 10242, HeLa; method in brief: as §1
Poliovirus 1 [8] = test: Antiviral activity against Human poliovirus 1 10238 infected in human HeLa cells assessed as reduction in virus-induced cytopathic effect after 72 hrs by crystal violet staining-based assay; settings: Enterovirus C, 10238, HeLa; method in brief: as §1
Poliovirus 2 [9] = test: Antiviral activity against Poliovirus Sabin 2 infected in human HeLa cells assessed as reduction in virus-induced cytopathic effect at 1 uM treated 6 hrs post infection and measured after 12 hrs by luminescence based assay
Method in brief: (§2)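 HeLa monolayers were infected with Sabin 2 at 100 CCID50 for 1 h at 37°C, then washed 3x. Drug was added at 0, 1, 2, 4, 6 or 8 h post-infection and left in place. At 12 h, virus was freeze-thawed 3x and titrated in 0.5 log10 dilutions (16 replicates) on HeLa cells for 5 days. CPE was read by ATP luminescence, titre calculated as CCID50 (Kärber); mean of three independent experiments.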

Poliovirus 1 [10] = test: Antiviral activity against Human poliovirus 1 10224 infected in human HeLa cells assessed as reduction in virus-induced cytopathic effect after 72 hrs by crystal violet staining-based assay; settings: Enterovirus C, 10224, HeLa; method in brief: as §1
Poliovirus 2 [11] = test: Antiviral activity against Human poliovirus 2 10228 infected in human HeLa cells assessed as reduction in virus-induced cytopathic effect after 72 hrs by crystal violet staining-based assay; settings: Enterovirus C, 10228, HeLa; method in brief: as §1
Poliovirus 2 [12] = test: Antiviral activity against Human poliovirus 2 10229 infected in human HeLa cells assessed as reduction in virus-induced cytopathic effect after 72 hrs by crystal violet staining-based assay; settings: Enterovirus C, 10229, HeLa; method in brief: as §1
Poliovirus 3 [13] = test: Antiviral activity against Human poliovirus 3 Saukett infected in human HeLa cells assessed as reduction in virus-induced cytopathic effect after 72 hrs by crystal violet staining-based assay; settings: Enterovirus C; method in brief: as §1
Poliovirus 1 [14] = test: Antiviral activity against Human poliovirus 1 10692 infected in human HeLa cells assessed as reduction in virus-induced cytopathic effect after 72 hrs by crystal violet staining-based assay; settings: Enterovirus C, 10692, HeLa; method in brief: as §1
Poliovirus 3 [15] = test: Antiviral activity against Human poliovirus 3 Sabin 3 infected in human HeLa cells assessed as reduction in virus-induced cytopathic effect after 72 hrs by crystal violet staining-based assay; settings: Enterovirus C, Sabin 3, HeLa; method in brief: as §1
Poliovirus 2 [16] = test: Antiviral activity against Human poliovirus 2 10230 infected in human HeLa cells assessed as reduction in virus-induced cytopathic effect after 72 hrs by crystal violet staining-based assay; settings: Enterovirus C, 10230, HeLa; method in brief: as §1
Poliovirus 1 [17] = test: Antiviral activity against Human poliovirus 1 10693 infected in human HeLa cells assessed as reduction in virus-induced cytopathic effect after 72 hrs by crystal violet staining-based assay; settings: Enterovirus C, 10693, HeLa; method in brief: as §1
Poliovirus 2 [18] = test: Antiviral activity against Poliovirus Sabin 2 infected in human HeLa cells assessed as reduction in virus-induced cytopathic effect at 1 uM treated 1 hr post infection and measured after 12 hrs by luminescence based assay; method in brief: as §2
Poliovirus 1 [19] = test: Antiviral activity against Human poliovirus 1 Mahoney infected in human HeLa cells assessed as reduction in virus-induced cytopathic effect after 72 hrs by crystal violet staining-based assay; settings: Enterovirus C; method in brief: as §1
Poliovirus 2 [20] = test: Antiviral activity against Human poliovirus 2 10221 infected in human HeLa cells assessed as reduction in virus-induced cytopathic effect after 72 hrs by crystal violet staining-based assay; settings: Enterovirus C, 10221, HeLa; method in brief: as §1
Poliovirus 2 [21] = test: Antiviral activity against Human poliovirus 2 P712 infected in human HeLa cells assessed as reduction in virus-induced cytopathic effect after 72 hrs by crystal violet staining-based assay; settings: Enterovirus C; method in brief: as §1
Poliovirus 1 [22] = test: Antiviral activity against Human poliovirus 1 10223 infected in human HeLa cells assessed as reduction in virus-induced cytopathic effect after 72 hrs by crystal violet staining-based assay; settings: Enterovirus C, 10223, HeLa; method in brief: as §1
Poliovirus 2 [23] = test: Antiviral activity against Human poliovirus 2 10232 infected in human HeLa cells assessed as reduction in virus-induced cytopathic effect after 72 hrs by crystal violet staining-based assay; settings: Enterovirus C, 10232, HeLa; method in brief: as §1
Poliovirus 3 [24] = test: Antiviral activity against Human poliovirus 3 Leon infected in human HeLa cells assessed as reduction in virus-induced cytopathic effect after 72 hrs by crystal violet staining-based assay; settings: Enterovirus C; method in brief: as §1
Poliovirus 2 [25] = test: Antiviral activity against Poliovirus Sabin 2 infected in human HeLa cells assessed as reduction in virus-induced cytopathic effect at 1 uM treated 0 to 8 hrs post infection and measured after 12 hrs by luminescence based assay; method in brief: as §2

SMILES | EC50 (Poliovirus 2 [1]) | EC50 (Poliovirus 2 [2]) | EC50 (Poliovirus 1 [3]) | EC50 (Poliovirus 2 [4]) | EC50 (Poliovirus 1 [5]) | EC50 (Poliovirus 1 [6]) | EC50 (Poliovirus 1 [7]) | EC50 (Poliovirus 1 [8]) | EC50 (Poliovirus 1 [10]) | EC50 (Poliovirus 2 [11]) | EC50 (Poliovirus 2 [12]) | EC50 (Poliovirus 3 [13]) | EC50 (Poliovirus 1 [14]) | EC50 (Poliovirus 3 [15]) | EC50 (Poliovirus 2 [16]) | EC50 (Poliovirus 1 [17]) | EC50 (Poliovirus 1 [19]) | EC50 (Poliovirus 2 [20]) | EC50 (Poliovirus 2 [21]) | EC50 (Poliovirus 1 [22]) | other results
Cc1ccc(C(=O)CCCCSc2ccc(C3=NCCO3)cc2)s1 | 5330 nM | 2270 nM | 560 nM | 4330 nM | 2000 nM | 720 nM | 8200 nM | 7470 nM | > 10000 nM | 9100 nM | 2770 nM | 1670 nM | > 10000 nM | 330 nM | 5330 nM | > 10000 nM | > 10000 nM | 2370 nM | 2930 nM | 3730 nM | Activity (Poliovirus 2 [9]): Active; Activity (Poliovirus 2 [18]): inactive; EC50 (Poliovirus 2 [23]): 6330 nM; EC50 (Poliovirus 3 [24]): 1110 nM
Cc1ccc(C(=O)CCCCOc2ccc(C3=NCCO3)cc2)s1 | 50 nM | 590 nM | 67500 nM | 30 nM | 48700 nM | 2720 nM | 37900 nM | 2100 nM | > 100000 nM | 10100 nM | 550 nM | 350 nM | > 100000 nM | 320 nM | 100 nM | 24200 nM | > 100000 nM | 20 nM | > 100000 nM | 70 nM | Activity (Poliovirus 2 [9]): inactive; Activity (Poliovirus 2 [18]): inactive; EC50 (Poliovirus 2 [23]): 540 nM; EC50 (Poliovirus 3 [24]): 170 nM
Cc1ccc(C(=O)CCC/C=C/c2ccc(C3=NCCO3)cc2)s1 | 30 nM | 60 nM | 980 nM | 40 nM | 1260 nM | 720 nM | 20 nM | 190 nM | 1110 nM | 500 nM | 510 nM | 40 nM | 780 nM | 50 nM | 30 nM | 980 nM | 70 nM | 20 nM | 240 nM | 20 nM | Activity (Poliovirus 2 [25]): Active; EC50 (Poliovirus 2 [23]): 23 nM; EC50 (Poliovirus 3 [24]): 950 nM
